Reference: article PMC2266615 (The Journal of General Physiology, 2005)
Read-outs that look alike come from different tables or passages of the source. The star is where a group is joined. acrylodan = 6-acryloyl-2-dimethylaminonaphthalene, CN(C)c1ccc2cc(C(=O)CC*)ccc2c1

Columns and labels:
[1] = format: binding; settings: for rate of removal from vesicles by Ca/CaM: 2 μM Ca/CaM
In short: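 Stopped-flow fluorescence mixing of two solutions. The second holds 0.5–7 μM CaM with 50 μM CaCl2. Both contain 100 mM KCl and 1 mM MOPS, pH 7.0. Time constants τ come from exponential fluorescence rise; the transfer rate constant is the slope of 1/τ against [CaM].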

calmodulin (Ca/CaM) = calmodulin (Ca/CaM) (Homo sapiens, UniProt P0DP23); assay: Ca/CaM binding by competition with PC/PS vesicles; design: species or system bovine brain and human brain; settings: 2:1 PC/PS LUVs, 100 mM KCl, 1 mM MOPS, pH 7.0, 100 μM EGTA + 120 μM Ca2+; trace peptide ~5 nM; centrifugation; fit of Eq. 2
In short: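 Trace (~5 nM) [3H]NEM-labelled test peptide mixed with 100-nm sucrose-loaded 2:1 PC/PS LUVs (total lipid 2 × 10−5 M; repeats with 3:1 PC/PS) and varied bovine or human brain CaM. Spun 100,000 g for 1 h. Percent bound from supernatant/pellet counts; KCaM from a competition equation (Eq. 2) fit.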

ErbB1 [2] = settings: ref Li et al., 2004a, cited from earlier work; for steady-state ErbB1 autophosphorylation: times >20 min; for initial peak of ErbB1 autophosphorylation: two other cell types
ErbB1 [3] = settings: ref Li et al., 2004a; cited from earlier work
[4] = extrapolated from peptide binding, [lipid]eff > 10^−2 M
[5] = effect of added agents on binding of ErbB1; settings: 2 μM sphingosine; PC/PS vesicles
ErbB1 [6] = settings: A431 cells, 5 min after EGF; ref Friedman et al., 1989; cited from earlier work
ErbB1 [7] = settings: cardiac fibroblasts; ref Murasawa et al., 1998; cited from earlier work
[8] = molecular target: ErbB1(645–660) peptide with a phosphorylated Thr654 (human (from the printed accession P00533)); assay: centrifugation of vesicles
ErbB1 [9] = settings: membranes and solubilized form; ref Davis et al., 1988; cited from earlier work
hepatocytes = settings: EGF, in the next 2–3 min, ref Nojiri and Hoek, 2000; cited from earlier work
A431 cells = settings: ref Hughes et al., 1991, cited from earlier work; for intracellular [Ca2+]: EGF
ErbB1 [10] = assay: EGF-mediated ErbB1 autophosphorylation in Cos1 cells; format: cell-based

acrylodan-labeled ErbB1(645–660): ErbB1(645–660) labeled with acrylodan (Ac-C(acrylodan)RRRHIVRKRTLRRLLQ-NH2; SMILES CC[C@H](C)[C@H](NC(=O)[C@H](Cc1c[nH]cn1)NC(=O)[C@H](CCCNC(=N)N)NC(=O)[C@H](CCCNC(=N)N)NC(=O)[C@H](CCCNC(=N)N)NC(=O)[C@H](CSCCC(=O)c1ccc2cc(N(C)C)ccc2c1)NC(C)=O)C(=O)N[C@H](C(=O)N[C@@H](CCCNC(=N)N)C(=O)N[C@@H](CCCCN)C(=O)N[C@@H](CCCNC(=N)N)C(=O)N[C@H](C(=O)N[C@@H](CC(C)C)C(=O)N[C@@H](CCCNC(=N)N)C(=O)N[C@@H](CCCNC(=N)N)C(=O)N[C@@H](CC(C)C)C(=O)N[C@@H](CC(C)C)C(=O)N[C@@H](CCC(N)=O)C(N)=O)[C@@H](C)O)C(C)C)
rate of removal from vesicles by Ca/CaM ([1]; 10% PS): 100 s⁻¹
rate of removal from vesicles by Ca/CaM ([1]; 15% PS): 10 s⁻¹
transfer rate constant (slope of 1/τ vs. [CaM]) ([1]; 85:15 PC/PS vesicles (15% PS)): 5e+06 M⁻¹ s⁻¹
lifetime of peptide on vesicles ([1]; 85:15 PC/PS vesicles, without Ca/CaM): ~0.3 s

ErbB4(676–692): peptide corresponding to the juxtamembrane region of ErbB4 (Ac-CRRKSIKKKRALRRFLET-NH2; not fully specified (residue 1))
Ca/CaM Association Constant (KCaM) (calmodulin (Ca/CaM)): 2e+07 M⁻¹

NCCCCNS(=O)(=O)c1ccc2ccccc2c1 [W-12]
steady-state ErbB1 autophosphorylation (ErbB1 [2]): not the steady-state value
initial peak of ErbB1 autophosphorylation (ErbB1 [2]): inhibit the initial peak
tyrosine kinase activity of purified ErbB1 (ErbB1 [3]): do not inhibit

645–660 region of ErbB1: tethered 645–660 region of ErbB1 (RRRHIVRKRTLRRLLQ; UniProt P00533 669-684, looked up, fragment)
ratio of bound/free = K[lipid]eff [4]: > 100
time bound to the plasma membrane (tethered region) [4]: > 99%

ErbB3(667–683): peptide corresponding to the juxtamembrane region of ErbB3 (Ac-CRGRRIQNKRAMRRYLER-NH2; not fully specified (residue 1))
Ca/CaM Association Constant (KCaM) (calmodulin (Ca/CaM)): 3e+06 M⁻¹

CCCCCCCCCCCCC/C=C/[C@@H](O)[C@@H](N)CO [sphingosine]
ErbB1(645–660) peptide desorbed from vesicles [5]: 75%

C/C=C(/C)C(=O)O[C@H]1C(C)=C2[C@H]([C@@H]1OC(=O)CCCCCCC)[C@@](C)(OC(C)=O)C[C@H](OC(=O)CCC)[C@@]1(O)[C@H]2OC(=O)[C@@]1(C)O [thapsigargin]
receptor autophosphorylation (ErbB1 [6]): inhibit receptor autophosphorylation

CC(=O)OCOC(=O)CN(CC(=O)OCOC(C)=O)c1ccccc1OCCOc1ccccc1N(CC(=O)OCOC(C)=O)CC(=O)OCOC(C)=O [BAPTA-AM]
angiotensin II–stimulated ErbB1 transactivation (ErbB1 [7]): inhibit

calcium/calmodulin (from UniProt P0DP23 1-149) (natural protein)
fold reduction of KCaM against the unphosphorylated peptide [8]: 20 fold

ErbB2(676–692): peptide corresponding to the juxtamembrane region of ErbB2 (Ac-CKRRQQKIRKYTMRRLLQ-NH2; not fully specified (residue 1))
Ca/CaM Association Constant (KCaM) (calmodulin (Ca/CaM)): 6e+07 M⁻¹

epidermal growth factor [EGF]
ErbB1 activation (ErbB1 [9]): can activate ErbB1 both in membranes and in solubilized form
intracellular [Ca2+] (hepatocytes): 150 nM
increase of intracellular [Ca2+] (A431 cells; 30 nM EGF, ∼5 min): about fivefold
intracellular [Ca2+] (A431 cells; 5 min): 600 nM
intracellular [Ca2+] (A431 cells; by 15 min): 150 nM

NCCCCNS(=O)(=O)c1ccc2c(Cl)cccc2c1 [W-13]
steady-state ErbB1 autophosphorylation (ErbB1 [2]): not the steady-state value
initial peak of ErbB1 autophosphorylation (ErbB1 [2]): inhibit the initial peak
tyrosine kinase activity of purified ErbB1 (ErbB1 [3]): do not inhibit

NCCCCCCNS(=O)(=O)c1cccc2c(Cl)cccc12 [W-7]
steady-state ErbB1 autophosphorylation (ErbB1 [2]): not the steady-state value
initial peak of ErbB1 autophosphorylation (ErbB1 [2]): inhibit the initial peak
angiotensin II–stimulated ErbB1 transactivation (ErbB1 [7]): inhibit
tyrosine kinase activity of purified ErbB1 (ErbB1 [3]): do not inhibit
ErbB1 receptor levels (ErbB1 [10]; 20–50 μM W-7, anti-ErbB1 reprobe): did not affect receptor levels
inhibition of EGF-mediated ErbB1 tyrosine phosphorylation (ErbB1 [10]; 20–50 μM for 30 min, then 100 ng/ml EGF 10 min, Western blot 4G10): dose-dependent inhibition
